Assay results: ChEMBL document CHEMBL4689842, “EUbOPEN Chemogenomics Library wave 1” (2021)
“And” between values parts separate entries of the source, which are not always exact repeats. Identical values can stand only once.

Assays:
U2OS = assay: Multiplex assay against U2OS; type: toxicity, cell-based; conditions: human
Summary of the method: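 On a CQ1 microscope at 37°C and 5% CO2, live cells were imaged after compound addition. They had been stained at seeding with Hoechst33342, BioTracker Green Microtubule Cytoskeleton Dye, MitoTracker Red and Annexin V Alexa Fluor 680. CellPathfinder machine-learning gating assigned cells to Hoechst high-intensity objects or normal cells, normal cells to healthy, pyknosed or fragmented nuclei, and pyknosed cells to mitotic or apoptotic. Tubulin, mitochondrial-mass and membrane-permeability phenotypes are per cents of healthy-nucleus cells.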

Fibroblast = assay: Incucyte cell viability with human fibroblast; type: toxicity, cell-based; conditions: 10 µM, compound concentration 10 uM; note: filed as whole numbers so only -1 and 0 and 1 occur
[1] = 12 h, 1 µM, compound concentration 1 uM, replicate 1
[2] = 12 h, 1 µM, compound concentration 1 uM, replicate 2
[3] = 12 h, 10 µM, compound concentration 10 uM, replicate 1
[4] = 12 h, 10 µM, compound concentration 10 uM, replicate 2
[5] = 24 h, 1 µM, compound concentration 1 uM, replicate 1
[6] = 24 h, 1 µM, compound concentration 1 uM, replicate 2
[7] = 24 h, 10 µM, compound concentration 10 uM, replicate 1
[8] = 24 h, 10 µM, compound concentration 10 uM, replicate 2
[9] = 6 h, replicate number 1, timepoint 6 hours
[10] = 12 h, replicate number 1, timepoint 12 hours
[11] = 18 h, replicate number 1, timepoint 18 hours
[12] = 24 h, replicate number 1, timepoint 24 hours
[13] = 48 h, 10 µM, compound concentration 10 uM, replicate 1
[14] = 48 h, 10 µM, compound concentration 10 uM, replicate 2

CCOc1ccn(-c2ccc(F)cc2)c(=O)c1C(=O)Nc1ccc(Oc2ccnc(N)c2Cl)c(F)c1 [BMS-777607]
Population Apoptotic (%) (U2OS; [1]): 41% | Population Healthy Nuclei (%) (U2OS; [1]): 88% | Population Hoechst High Intensity Objects (%) (U2OS; [1]): 4% | Population Membrane Permeable-Phenotype (%) (U2OS; [1]): 35% | Population Mitochondria Different-Phenotype (%) (U2OS; [1]): 11% | Population Mitotic Cells (%) (U2OS; [1]): 58% | Population Normal (%) (U2OS; [1]): 95% | Population Pyknosed Nuclei (%) (U2OS; [1]): 6% | Total Cell Count (U2OS; [1]): 190 | Population Apoptotic (%) (U2OS; [2]): 28% | Population Fragmented Nuclei (%) (U2OS; [2]): 4% | Population Healthy Nuclei (%) (U2OS; [2]): 86% | Population Hoechst High Intensity Objects (%) (U2OS; [2]): 13% | Population Membrane Permeable-Phenotype (%) (U2OS; [2]): 40% | Population Mitochondria Different-Phenotype (%) (U2OS; [2]): 31% | Population Mitotic Cells (%) (U2OS; [2]): 71% | Population Normal (%) (U2OS; [2]): 86% | Population Pyknosed Nuclei (%) (U2OS; [2]): 8% | Population Tubulin-Different-Phenotype (%) (U2OS; [2]): 18% | Total Cell Count (U2OS; [2]): 94 | Population Apoptotic (%) (U2OS; [3]): 66% | Population Fragmented Nuclei (%) (U2OS; [3]): 2% | Population Healthy Nuclei (%) (U2OS; [3]): 91% | Population Hoechst High Intensity Objects (%) (U2OS; [3]): 1% | Population Membrane Permeable-Phenotype (%) (U2OS; [3]): 5% | Population Mitochondria Different-Phenotype (%) (U2OS; [3]): 33% | Population Mitotic Cells (%) (U2OS; [3]): 33% | Population Normal (%) (U2OS; [3]): 98% | Population Pyknosed Nuclei (%) (U2OS; [3]): 6% | Population Tubulin-Different-Phenotype (%) (U2OS; [3]): 29% | Total Cell Count (U2OS; [3]): 193 | Population Apoptotic (%) (U2OS; [4]): 0% | Population Fragmented Nuclei (%) (U2OS; [4]): 6% | Population Healthy Nuclei (%) (U2OS; [4]): 89% | Population Hoechst High Intensity Objects (%) (U2OS; [4]): 16% | Population Mitochondria Different-Phenotype (%) (U2OS; [4]): 30% | Population Mitotic Cells (%) (U2OS; [4]): 100% | Population Normal (%) (U2OS; [4]): 83% | Population Pyknosed Nuclei (%) (U2OS; [4]): 4% | Population Tubulin-Different-Phenotype (%) (U2OS; [4]): 37% | Total Cell Count (U2OS; [4]): 118 | Population Apoptotic (%) (U2OS; [5]): 57% | Population Fragmented Nuclei (%) (U2OS; [5]): 7% | Population Healthy Nuclei (%) (U2OS; [5]): 85% | Population Hoechst High Intensity Objects (%) (U2OS; [5]): 3% | Population Membrane Permeable-Phenotype (%) (U2OS; [5]): 37% | Population Mitochondria Different-Phenotype (%) (U2OS; [5]): 23% | Population Mitotic Cells (%) (U2OS; [5]): 42% | Population Normal (%) (U2OS; [5]): 96% | Population Pyknosed Nuclei (%) (U2OS; [5]): 7% | Population Tubulin-Different-Phenotype (%) (U2OS; [5]): 16% | Total Cell Count (U2OS; [5]): 196 | Population Apoptotic (%) (U2OS; [6]): 36% | Population Fragmented Nuclei (%) (U2OS; [6]): 6% | Population Healthy Nuclei (%) (U2OS; [6]): 81% | Population Hoechst High Intensity Objects (%) (U2OS; [6]): 10% | Population Membrane Permeable-Phenotype (%) (U2OS; [6]): 28% | Population Mitochondria Different-Phenotype (%) (U2OS; [6]): 35% | Population Mitotic Cells (%) (U2OS; [6]): 63% | Population Normal (%) (U2OS; [6]): 89% | Population Pyknosed Nuclei (%) (U2OS; [6]): 12% | Population Tubulin-Different-Phenotype (%) (U2OS; [6]): 20% | Total Cell Count (U2OS; [6]): 101 | Population Apoptotic (%) (U2OS; [7]): 26% | Population Fragmented Nuclei (%) (U2OS; [7]): 3% | Population Healthy Nuclei (%) (U2OS; [7]): 91% | Population Hoechst High Intensity Objects (%) (U2OS; [7]): 1% | Population Membrane Permeable-Phenotype (%) (U2OS; [7]): 5% | Population Mitochondria Different-Phenotype (%) (U2OS; [7]): 27% | Population Mitotic Cells (%) (U2OS; [7]): 73% | Population Normal (%) (U2OS; [7]): 98% | Population Pyknosed Nuclei (%) (U2OS; [7]): 5% | Population Tubulin-Different-Phenotype (%) (U2OS; [7]): 30% | Total Cell Count (U2OS; [7]): 263 | Population Apoptotic (%) (U2OS; [8]): 12% | Population Fragmented Nuclei (%) (U2OS; [8]): 2% | Population Healthy Nuclei (%) (U2OS; [8]): 90% | Population Hoechst High Intensity Objects (%) (U2OS; [8]): 8% | Population Membrane Permeable-Phenotype (%) (U2OS; [8]): 8% | Population Mitochondria Different-Phenotype (%) (U2OS; [8]): 34% | Population Mitotic Cells (%) (U2OS; [8]): 87% | Population Normal (%) (U2OS; [8]): 91% | Population Pyknosed Nuclei (%) (U2OS; [8]): 6% | Population Tubulin-Different-Phenotype (%) (U2OS; [8]): 36% | Total Cell Count (U2OS; [8]): 133 | Growth Rate (Fibroblast; [9]): 0 | Growth Rate (Fibroblast; [10]): 0 | Growth Rate (Fibroblast; [11]): 0 | Growth Rate (Fibroblast; [12]): 0

c1ccc(-c2oc3ncnc(NC[C@@H]4CCCO4)c3c2-c2ccccc2)cc1
Population Apoptotic (%) (U2OS; [1]): 68% and 50% | Population Fragmented Nuclei (%) (U2OS; [1]): 4% | Population Healthy Nuclei (%) (U2OS; [1]): 86% and 84% | Population Mitochondria Different-Phenotype (%) (U2OS; [1]): 12% and 18% | Population Mitotic Cells (%) (U2OS; [1]): 31% and 50% | Population Normal (%) (U2OS; [1]): 98% and 95% | Population Pyknosed Nuclei (%) (U2OS; [1]): 9% and 8% | Total Cell Count (U2OS; [1]): 173 and 152 | Population Apoptotic (%) (U2OS; [2]): 66% and 25% | Population Fragmented Nuclei (%) (U2OS; [2]): 6% | Population Healthy Nuclei (%) (U2OS; [2]): 90% | Population Hoechst High Intensity Objects (%) (U2OS; [2]): 10% and 18% | Population Mitochondria Different-Phenotype (%) (U2OS; [2]): 17% and 35% | Population Mitotic Cells (%) (U2OS; [2]): 33% and 75% | Population Normal (%) (U2OS; [2]): 89% and 81% | Population Pyknosed Nuclei (%) (U2OS; [2]): 7% and 4% | Total Cell Count (U2OS; [2]): 137 and 107 | Population Apoptotic (%) (U2OS; [3]): 78% | Population Fragmented Nuclei (%) (U2OS; [3]): 12% | Population Healthy Nuclei (%) (U2OS; [3]): 64% | Population Hoechst High Intensity Objects (%) (U2OS; [3]): 10% | Population Membrane Permeable-Phenotype (%) (U2OS; [3]): 20% | Population Mitochondria Different-Phenotype (%) (U2OS; [3]): 82% | Population Mitotic Cells (%) (U2OS; [3]): 21% | Population Normal (%) (U2OS; [3]): 89% | Population Pyknosed Nuclei (%) (U2OS; [3]): 22% | Population Tubulin-Different-Phenotype (%) (U2OS; [3]): 93% | Total Cell Count (U2OS; [3]): 137 | Population Apoptotic (%) (U2OS; [4]): 87% | Population Fragmented Nuclei (%) (U2OS; [4]): 14% | Population Healthy Nuclei (%) (U2OS; [4]): 71% | Population Hoechst High Intensity Objects (%) (U2OS; [4]): 6% | Population Membrane Permeable-Phenotype (%) (U2OS; [4]): 34% | Population Mitochondria Different-Phenotype (%) (U2OS; [4]): 56% | Population Mitotic Cells (%) (U2OS; [4]): 12% | Population Normal (%) (U2OS; [4]): 93% | Population Pyknosed Nuclei (%) (U2OS; [4]): 14% | Population Tubulin-Different-Phenotype (%) (U2OS; [4]): 95% | Total Cell Count (U2OS; [4]): 61 | Population Apoptotic (%) (U2OS; [5]): 59% and 70% | Population Fragmented Nuclei (%) (U2OS; [5]): 6% | Population Healthy Nuclei (%) (U2OS; [5]): 79% and 90% | Population Hoechst High Intensity Objects (%) (U2OS; [5]): 2% and 3% | Population Mitochondria Different-Phenotype (%) (U2OS; [5]): 26% and 22% | Population Mitotic Cells (%) (U2OS; [5]): 40% and 30% | Population Normal (%) (U2OS; [5]): 97% and 96% | Population Pyknosed Nuclei (%) (U2OS; [5]): 13% and 5% | Population Tubulin-Different-Phenotype (%) (U2OS; [5]): 83% | Total Cell Count (U2OS; [5]): 198 and 202 | Population Fragmented Nuclei (%) (U2OS; [6]): 4% and 8% | Population Healthy Nuclei (%) (U2OS; [6]): 77% and 87% | Population Hoechst High Intensity Objects (%) (U2OS; [6]): 6% and 8% | Population Mitochondria Different-Phenotype (%) (U2OS; [6]): 19% and 29% | Population Normal (%) (U2OS; [6]): 93% and 91% | Total Cell Count (U2OS; [6]): 153 and 143 | Population Apoptotic (%) (U2OS; [7]): 82% | Population Fragmented Nuclei (%) (U2OS; [7]): 8% | Population Healthy Nuclei (%) (U2OS; [7]): 68% | Population Hoechst High Intensity Objects (%) (U2OS; [7]): 12% | Population Membrane Permeable-Phenotype (%) (U2OS; [7]): 34% | Population Mitochondria Different-Phenotype (%) (U2OS; [7]): 74% | Population Mitotic Cells (%) (U2OS; [7]): 17% | Population Normal (%) (U2OS; [7]): 87% | Population Pyknosed Nuclei (%) (U2OS; [7]): 23% | Population Tubulin-Different-Phenotype (%) (U2OS; [7]): 95% | Total Cell Count (U2OS; [7]): 138 | Population Apoptotic (%) (U2OS; [8]): 100% | Population Fragmented Nuclei (%) (U2OS; [8]): 14% | Population Hoechst High Intensity Objects (%) (U2OS; [8]): 10% | Population Membrane Permeable-Phenotype (%) (U2OS; [8]): 21% | Population Mitochondria Different-Phenotype (%) (U2OS; [8]): 56% | Population Mitotic Cells (%) (U2OS; [8]): 0% | Population Normal (%) (U2OS; [8]): 90% | Population Pyknosed Nuclei (%) (U2OS; [8]): 16% | Population Tubulin-Different-Phenotype (%) (U2OS; [8]): 81% | Total Cell Count (U2OS; [8]): 60 | Population Apoptotic (%) (U2OS; [13]): 70% | Population Fragmented Nuclei (%) (U2OS; [13]): 15% | Population Healthy Nuclei (%) (U2OS; [13]): 57% | Population Hoechst High Intensity Objects (%) (U2OS; [13]): 5% | Population Membrane Permeable-Phenotype (%) (U2OS; [13]): 41% | Population Mitochondria Different-Phenotype (%) (U2OS; [13]): 61% | Population Mitotic Cells (%) (U2OS; [13]): 29% | Population Normal (%) (U2OS; [13]): 94% | Population Pyknosed Nuclei (%) (U2OS; [13]): 26% | Population Tubulin-Different-Phenotype (%) (U2OS; [13]): 89% | Total Cell Count (U2OS; [13]): 134 | Population Apoptotic (%) (U2OS; [14]): 77% | Population Fragmented Nuclei (%) (U2OS; [14]): 12% | Population Healthy Nuclei (%) (U2OS; [14]): 75% | Population Hoechst High Intensity Objects (%) (U2OS; [14]): 10% | Population Membrane Permeable-Phenotype (%) (U2OS; [14]): 62% | Population Mitochondria Different-Phenotype (%) (U2OS; [14]): 27% | Population Mitotic Cells (%) (U2OS; [14]): 22% | Population Normal (%) (U2OS; [14]): 90% | Population Pyknosed Nuclei (%) (U2OS; [14]): 12% | Population Tubulin-Different-Phenotype (%) (U2OS; [14]): 72% | Total Cell Count (U2OS; [14]): 80 | Growth Rate (Fibroblast; 0 h, replicate number 2, timepoint 0 hours): 1 | Growth Rate (Fibroblast; [9]): 0 | Growth Rate (Fibroblast; [10]): 0 | Growth Rate (Fibroblast; [11]): 0 | Growth Rate (Fibroblast; [12]): 0
